Sampled rows, rich in hits. Any-hit rate of the full collection: about 2.2%.
GRK2 inh = human GRK2 inhibition via aptamer displacement; P25098; bead flow cytometry, FAM-aptamer displacement from GRK2; inhibition of aptamer binding, % at 10 µM; 0.59% of 330,000 active; AID 488847;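 active means inhibition of aptamer binding above 40%, roughly 3 SD of noise, on plates passing a quality check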;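 further: median bead fluorescence of bound FAM aptamer so fluorescent compounds give negative values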
Target sequence (P25098 whole entry, looked up): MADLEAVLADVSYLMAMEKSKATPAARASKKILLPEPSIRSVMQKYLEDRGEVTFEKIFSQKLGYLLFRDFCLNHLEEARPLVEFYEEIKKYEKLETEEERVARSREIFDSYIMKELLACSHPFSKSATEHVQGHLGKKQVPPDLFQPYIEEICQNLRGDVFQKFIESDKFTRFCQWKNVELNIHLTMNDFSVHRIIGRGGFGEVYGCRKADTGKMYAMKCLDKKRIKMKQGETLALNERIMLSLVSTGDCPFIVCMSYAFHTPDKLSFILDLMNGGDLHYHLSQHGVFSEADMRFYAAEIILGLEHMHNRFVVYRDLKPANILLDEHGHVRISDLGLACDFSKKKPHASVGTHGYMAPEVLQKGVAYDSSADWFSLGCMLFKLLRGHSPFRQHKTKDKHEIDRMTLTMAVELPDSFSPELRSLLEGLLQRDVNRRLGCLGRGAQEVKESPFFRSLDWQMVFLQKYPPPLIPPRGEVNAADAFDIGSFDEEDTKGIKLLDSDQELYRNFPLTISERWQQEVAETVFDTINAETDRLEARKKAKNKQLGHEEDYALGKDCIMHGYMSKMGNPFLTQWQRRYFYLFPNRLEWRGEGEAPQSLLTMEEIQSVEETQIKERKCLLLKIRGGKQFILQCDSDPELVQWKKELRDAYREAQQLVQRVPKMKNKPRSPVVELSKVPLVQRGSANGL
HCV core dimer = blocks dimerization of HCV core protein. 0.33% of 300,000 active. TR-FRET GST/Flag-core106 dimerization, 1536-well. inhibition, % at 5 µM;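 active means inhibition above the mean of all tested compounds plus 3 SD, set per screening campaign, cut at about 45% in these data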
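System: GST/Flag-tagged HCV core106 proteins. Incubation: compound-protein-antibody incubation 4 h at 22.5 °C. Technique: HTRF with 340 nm excitation, 617/671 nm emission. Medium: KF-containing HEPES buffer, pH 7.45, DTT, CHAPS, BSA. Read-out: inhibition (%) from 671 over 617 nm ratio. Also added: Eu(K)-anti-GST 90 ng/mL plus XL665-anti-Flag 1 µg/mL.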
DAGLB inh = diacylglycerol lipase beta (human) inhibition; HEK293T DAGLB membrane lysate, EnzChek fluorogenic substrate; Q8NCG7; inhibition, % at 5.17 µM; 0.059% of 340,000 active; in the data active means inhibition above about 34%;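 further: 0% = enzyme with vehicle and 100% = wells lacking enzyme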
HCV NS3 hel inh = HCV NS3 helicase inhibition | 0.56% of 290,000 active | inhibition, % at 10.9 µM | NS3 helicase DNA unwinding, Cy5 molecular beacon fluorescence | AID 1800;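 active means inhibition above the mean of all tested compounds plus 3 SD, set per campaign, cut at about 35% in these data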;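 further: 0% = DMSO wells and 100% = thioflavine S control wells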
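System: HCV NS3 helicase fragment; control set: DMSO and thioflavine S; technique: Cy5 fluorescence at 0 and 60 min, beacon hairpin quenching; reagent: beacon DNA duplex substrate plus ATP; replicates: singlicate; schedule: 1 h reaction at 25 °C, ATP-initiated; medium: MOPS buffer pH 6.5 with MgCl2, DTT, Tween20, BSA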
DNA FID counter-1 = counter-screen for HCV NS3 helicase inhibitors: DNA intercalator displacement; DNA fluorescent intercalator displacement, fluorescence; inhibition, % at 7.9 µM; 0.17% of 290,000 active;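 further: 0% = vehicle and 100% = reference compound; higher means more ethidium bromide displaced from hairpin DNA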
GPR7 antag = blocks human GPR7 receptor signaling; AID 1861; 1.1% of 290,000 active; P48145; inhibition, % at 4.4 µM; GPR7-expressing cells, fluorescence antagonist assay; in the data active means inhibition above about 16%, passing the limit was not always enough;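 further: cells stimulated with the agonist NPW; 0% = agonist with vehicle and 100% = vehicle without agonist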
NS3 helicase cf = confirmation of Hepatitis C virus NS3 helicase inhibitors. AID 1943. inhibition, % at 10.9 µM. NS3 helicase DNA unwinding, Cy5 molecular beacon fluorescence. 31% of 1,600 active. shares compounds with HCV NS3 hel inh;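 active means inhibition above the mean of all tested compounds plus 3 SD, cutoff set per campaign, cut at about 36% in these data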
DNA FID counter-2 = displaces DNA intercalator in HCV helicase counter-screen | shares compounds with HCV NS3 hel inh | DNA fluorescent intercalator displacement, fluorescence | inhibition, % at 7.9 µM | 4% of 1,600 active;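 further: 0% = vehicle and 100% = reference compound; higher means more displacement of ethidium bromide from the DNA hairpin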
FID counter DR = displaces fluorescent intercalator from DNA, HCV helicase counter-screen | shares compounds with HCV NS3 hel inh | fluorescent intercalator displacement from DNA, fluorescence | IC50, µM | 120 tested, under 10 active | AID 2172; call rule not given here
* hit, by the source's call; · = no result given; ! = a repeat was not active. Unless noted, no stated cut-off is given here; in the data, active means inhibition above about 37%; inactive means the rest.

SMILES	GRK2 inh	HCV core dimer	DAGLB inh	HCV NS3 hel inh	DNA FID counter-1	GPR7 antag	NS3 helicase cf	DNA FID counter-2	others
COc1cc(SC)ccc1C(=O)Nc1ccc2c(c1)CCC2	4.0	4.9	-16.7	-13.9	-14.9	6.3	·	·
CNc1nc(C)c(C(=O)OCc2ccccc2)s1	0.0	-2.2	-3.8	-8.9	-10.8	-15.6	·	·
O=C(Nc1nnc(-c2ccc3c(c2)CCCC3)o1)c1ccccc1Cl	2.0	9.5	2.0	49.1*	-12.1	-4.5	-8.7	-27.0
NC1=NC(=O)C(Cc2ccc(OC(F)(F)F)cc2)S1 (stereo unspecified)	0.0	-2.4	-3.6	4.5	-3.5	-18.7	·	·
CCC(=O)N1CCc2cc(S(=O)(=O)CCC(=O)N(C)c3ccc(OC)cc3OC)ccc21	0.0	5.7	0.6	-1.2	-31.2	-8.8	·	·
Nc1nc(N)nc(-c2cccc(Cl)c2)n1	3.0	·	3.2	·	·	·	·	·
CCCCn1c(NC(=O)c2ccccc2Cl)c(C#N)c2nc3ccccc3nc21	2.0	21.9	17.0	46.7*	-16.0	9.2	68.7*	-0.5
Cc1ccccc1C(=O)N=c1ccn(-c2nc3ccccc3nc2NS(=O)(=O)c2ccccc2)cc1	4.0	-11.1	4.6	-3.1	-45.0	-6.6	·	·
Cc1cc(-c2csc(NC(=O)c3ccc(S(=O)(=O)N(C)C)cc3)n2)c(C)n1-c1ccccc1	2.0	42.0	1.1	65.9*	-17.1	4.1	33.7	27.6
O=S(=O)(c1ccccc1)N1N=C(c2ccc(Cl)cc2)CC1c1ccco1 (stereo unspecified)	·	·	-3.7	·	·	·	·	·
O=C(NNC(=O)C1CCN(Cc2ccc(F)cc2Cl)CC1)Nc1ccc([N+](=O)[O-])cc1	0.0	-1.2	3.5	-3.9	15.9	-6.2	·	·
Cc1cccn2c(CNC3CCCc4ccccc43)c(C(=O)N3CCOCC3)nc12 (stereo unspecified)	0.0	10.1	-2.8	-21.3	-7.9	-4.0	·	·
CCCn1c(N)c(N2CCCCC2)c(=O)n(CC(=O)Nc2ccccc2C(F)(F)F)c1=O	0.0	·	1.4	·	·	·	·	·
CCn1c(SCC(=O)Nc2cccc(NC(C)=O)c2)nnc1-c1ccco1	2.0	3.3	-2.6	0.5	-11.0	-5.8	·	·
CCN(CC)C(=O)C1=C(C)N(Cc2ccccc2)C(=O)C(CC(=O)NCc2cccs2)C1 (stereo unspecified)	·	·	5.8	·	·	·	·	·
CCc1ccc(NC(=O)C2CCCN(S(=O)(=O)c3ccc4c(c3)CC(C)N4C(C)=O)C2)cc1 (stereo unspecified)	3.0	18.1	-2.3	-20.2	-49.7	-5.6	·	·
CCN(CC)c1ccc2c(C)c(Cl)c(=O)oc2c1	0.0	-0.7	-1.3	-8.8	-10.4	-1.2	·	·
Cc1ccc(NC(=O)CSc2sc3c(O)cc(=O)[nH]c3c2C#N)c(F)c1	2.0	-15.1	3.0	36.5*	-17.4	-2.8	27.4	0.7
O=C(O)c1ccc(N/N=C/c2ccc(-c3ccc(Cl)cc3Cl)o2)cc1	1.0	15.4	4.1	36.3*	-15.2	-5.3	52.6*	17.3
O=C(/C=C/c1ccccc1)N1CCC(c2ccccc2)C1 (stereo unspecified)	5.0	8.7	-3.3	14.7	-30.5	-2.2	·	·
CCOc1ccc(-n2ccc(=O)c(C(=O)Nc3ccc(S(=O)(=O)Nc4nccs4)cc3)n2)cc1	0.0	12.8	1.6	37.1*	-23.2	-13.7	-19.4	-2.3
CC(C(=O)O)N1C(=O)/C(=C/C=C/c2ccco2)SC1=S (stereo unspecified)	98.0*	75.4*	1.6	51.1*	-6.8	-5.6	81.5*	1.6
CC1(C)C[C@@H](O)[C@]2(C)CC[C@]3(C)C(=CCC4[C@@]5(C)CC[C@H](O)[C@](C)(CO)C5CC[C@]43C)[C@@H]2C1 (stereo partly specified)	1.0	·	2.1	·	·	·	·	·
O=C(O)c1ccc(N/N=C/c2ccc(-c3cc(Cl)ccc3Cl)o2)cc1	0.0	13.5	4.8	40.4*	-21.1	5.1	62.5*	14.2
O=C(CN1CCN(c2cccc(Cl)c2)CC1)NCc1ccccc1	0.0	6.5	-1.5	-25.2	-26.1	-3.3	·	·
SMILES	GRK2 inh	HCV core dimer	DAGLB inh	HCV NS3 hel inh	DNA FID counter-1	GPR7 antag	NS3 helicase cf	DNA FID counter-2	others
CCOc1ccc(-c2ccc(/C=C3/C(=N)N4C(C)=CSC4=NC3=O)o2)c([N+](=O)[O-])c1	1.0	36.0	14.8	48.1*	-12.3	-10.7	-2.9	1.8
CCN(CC(=O)Nc1c(F)cccc1F)C(=O)CSc1nc(C)cc(C)n1	0.0	-6.6	-0.4	6.3	-9.1	-5.8	·	·
Cc1ccc(Nc2cccccc2=O)cc1	2.0	-1.1	-0.1	45.2*	-6.5	-7.6	-16.2	4.7
Cc1ccc(C(C)NC(=S)NC2CCCCC2)c(C)c1 (stereo unspecified)	0.0	·	-3.4	13.3	-20.3	5.3	·	·
CN(C)S(=O)(=O)Oc1ccsc1C(=O)Nc1cccc(Cl)c1	2.0	0.4	-1.7	-2.6	-0.3	-4.0	·	·
COc1ccc(CCN2C(=O)CC(Nc3ccc(N4CCOCC4)cc3)C2=O)cc1OC (stereo unspecified)	4.0	-0.7	9.1	45.8*	-36.7	-1.0	2.2	-17.7
O=C(NCCc1ccccc1)c1ccccc1NC(=O)C1CCCO1 (stereo unspecified)	0.0	5.2	-1.0	-2.8	-20.3	19.7*	·	·
COCCn1c(-c2ccco2)csc1=Nc1cccnc1	4.0	5.5	-1.0	0.5	-8.7	-3.5	·	·
N=c1c(S(=O)(=O)c2ccccc2)cc2c(=O)n3ccccc3nc2n1Cc1ccco1	2.0	87.4*	1.5	36.8*	-4.4	-1.1	-4.1	26.3
CCCc1cc(=O)oc2cc(C)cc(OC(C)C(=O)NCC3CCC(C(=O)O)CC3)c12 (stereo unspecified)	4.0	-5.1	-0.7	38.2*	-34.9	14.8	-18.7	-12.4
CCN1CCN(Cc2ccc(NC(=O)c3ccc(C)c(NC(=O)c4cccc(-c5cn[nH]c(=O)c5)c4)c3)cc2C(F)(F)F)CC1	0.0	2.0	-2.6	-102.9	40.5*	-3.6	·	·
N#C/C(=C\c1cccs1)C(=O)c1ccccc1Cl	0.0	-1.9	·	40.5*	-3.9	-21.5	-26.4	7.1
O=C(NCC1CCCCC1)c1cccc(S(=O)(=O)N2CCCC2)c1	7.0	·	-1.6	·	·	·	·	·
Cc1ccc(-c2cc(-c3ccco3)c(C#N)c(=O)[nH]2)cc1	1.0	14.5	7.9	42.0*	-27.1	-5.6	26.5	-0.9
CCOc1ccccc1N1CCN(c2nc(N)c(C#N)c(CC#N)c2C#N)CC1	0.0	11.1	3.9	36.1*	-22.8	-12.7	-17.6	-10.3
Cc1c(C(=O)O)cccc1-c1ccc(/C=N/Nc2ccc(Br)cc2)o1	3.0	-5.8	9.3	43.9*	-27.9	0.9	37.6*	1.6
